This passage reports Ki, Ratio Ki and EC50 results from ChEMBL document CHEMBL1138415, “Analogues of the dopamine D2 receptor antagonist L741,626: Binding, function, and SAR” (Bioorg Med Chem Lett, 2007).

Experiment [1] has as its target T1, D(3) dopamine receptor (Homo sapiens, UniProt P35462). Put plainly: Displacement of [125I]IABN from human dopamine D3 receptor expressed in HEK293 cells. It counts as cell-based. On the technique in general: In a radioligand displacement assay an active substance lowers the binding of a labelled ligand.
The species named for experiment [2] is Homo sapiens. Put plainly: Selectivity for human dopamine D2L receptor over human dopamine D4 receptor.
The target of experiment [3] is T2, D(2) dopamine receptor (Homo sapiens, UniProt P14416). Put plainly: Antagonist activity at human dopamine D2 receptor expressed in CHO cells assessed as inhibition of quinpirole stimulated mitogenesis. It counts as functional, cell-based. An outline of the steps:
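Functional mitogenesis assay in CHO cells transfected with human D2 receptor; antagonism measured as inhibition of quinpirole-stimulated mitogenesis (agonism tested as stimulation); EC50 reported; run via NIDA CTDP contract protocol.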

Experiment [4] concerns the target T1, D(3) dopamine receptor. Put plainly: Antagonist activity at human dopamine D3 receptor expressed in CHO cells assessed as inhibition of quinpirole stimulated mitogenesis. It is filed as functional, cell-based.
Experiment [5] deals with T3, D(4) dopamine receptor (Homo sapiens, UniProt P21917).
T3 sequence (P21917 whole entry): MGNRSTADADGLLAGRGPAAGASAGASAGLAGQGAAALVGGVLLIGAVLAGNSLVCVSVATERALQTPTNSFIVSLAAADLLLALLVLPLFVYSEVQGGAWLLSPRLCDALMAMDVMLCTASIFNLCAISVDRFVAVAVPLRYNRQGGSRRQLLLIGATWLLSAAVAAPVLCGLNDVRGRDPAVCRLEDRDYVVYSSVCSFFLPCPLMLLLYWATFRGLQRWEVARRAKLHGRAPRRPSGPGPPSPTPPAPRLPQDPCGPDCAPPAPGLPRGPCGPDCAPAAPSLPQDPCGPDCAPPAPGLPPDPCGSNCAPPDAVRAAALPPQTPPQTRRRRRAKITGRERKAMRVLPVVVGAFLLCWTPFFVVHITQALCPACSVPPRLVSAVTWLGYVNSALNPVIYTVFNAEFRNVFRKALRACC
Put plainly: Displacement of [125I]IABN from human dopamine D4 receptor expressed in HEK293 cells. It counts as cell-based. The gist of the method:
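Competition binding on HEK 293 cells transfected with human D2L or D4 dopamine receptors; radioligand [125I]IABN displaced by test ligand; Ki values derived.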

Experiment [6] has as its target T2, D(2) dopamine receptor. Put plainly: Displacement of [125I]IABN from human dopamine D2L receptor expressed in HEK293 cells. It is filed as cell-based.
For experiment [7], the species on record is Homo sapiens. Put plainly: Selectivity for human dopamine D2L receptor over human dopamine D3 receptor.

T1 sequence (P35462 whole entry): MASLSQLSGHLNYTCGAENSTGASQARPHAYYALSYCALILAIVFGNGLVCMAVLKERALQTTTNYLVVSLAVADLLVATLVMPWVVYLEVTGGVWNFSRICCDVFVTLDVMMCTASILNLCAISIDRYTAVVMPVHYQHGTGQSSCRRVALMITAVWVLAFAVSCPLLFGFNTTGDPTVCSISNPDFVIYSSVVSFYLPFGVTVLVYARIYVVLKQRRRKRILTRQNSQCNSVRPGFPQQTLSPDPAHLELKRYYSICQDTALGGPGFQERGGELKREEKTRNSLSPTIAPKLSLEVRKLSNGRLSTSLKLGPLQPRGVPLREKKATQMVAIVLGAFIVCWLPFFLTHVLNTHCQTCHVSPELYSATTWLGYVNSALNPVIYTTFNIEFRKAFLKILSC
T2 sequence (P14416 whole entry): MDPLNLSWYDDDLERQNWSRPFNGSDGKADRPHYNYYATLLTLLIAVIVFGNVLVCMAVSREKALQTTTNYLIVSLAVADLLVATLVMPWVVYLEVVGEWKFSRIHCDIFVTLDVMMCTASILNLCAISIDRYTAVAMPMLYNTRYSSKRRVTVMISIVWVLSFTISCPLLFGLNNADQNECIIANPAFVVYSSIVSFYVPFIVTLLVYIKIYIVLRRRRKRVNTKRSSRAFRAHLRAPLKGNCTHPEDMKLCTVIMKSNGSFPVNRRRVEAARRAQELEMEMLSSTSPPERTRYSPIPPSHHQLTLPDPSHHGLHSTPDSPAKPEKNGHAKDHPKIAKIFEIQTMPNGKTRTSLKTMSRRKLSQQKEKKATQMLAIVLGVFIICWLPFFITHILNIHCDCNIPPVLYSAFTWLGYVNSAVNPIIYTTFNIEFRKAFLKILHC

With `Cn1cc(CN2CCC(O)(c3ccc(Cl)cc3)CC2)c2ccccc21`, the results for the Ki in experiment [1], in experiment [5] and in experiment [6] were 238 nM, 5140 nM and 29.6 nM, respectively. For the same compound, the Ratio Ki in experiment [2] amounted to 174; in experiment [7], 8. Also, the EC50 in experiment [3] amounted to 20 nM; in experiment [4], 98.6 nM.

On to `CC1(c2ccc(Cl)cc2)CCN(Cc2c[nH]c3ccccc23)CC1`, for which the Ki in experiment [1] turned out to be 2100 nM; in experiment [5], 2750 nM; in experiment [6], 992 nM. Further, the figures for the Ratio Ki in experiment [2] and in experiment [7] were 3 and 2, respectively. Besides, the EC50 in experiment [3] was found to be 314 nM; in experiment [4] it was 347 nM.

Consider `OC1(c2cccc(Cl)c2Cl)CCN(Cc2c[nH]c3ccccc23)CC1`, for which the figures for the Ki in experiment [1], in experiment [5] and in experiment [6] were 273 nM, 1550 nM and 26.1 nM, respectively. In addition, the results for the Ratio Ki in experiment [2] and in experiment [7] were 59 and 10, respectively. Also, the figures for the EC50 in experiment [3] and in experiment [4] were 34.3 nM and 232 nM, respectively.

In the case of `CCCCCCn1cc(CN2CCC(O)(c3ccc(Cl)cc3)CC2)c2ccccc21`, the inhibition constant Ki was determined as 488 nM in experiment [1], 8890 nM in experiment [5] and 188 nM in experiment [6]. Moreover, the Ratio Ki worked out at 47 in experiment [2] and 3 in experiment [7]. Moreover, the EC50 in experiment [3] worked out at 166 nM; in experiment [4], 661 nM.

One may read the Ki as a dissociation constant, usually derived from enzyme kinetics or from competition with a known ligand. In general, EC50 refers to the concentration giving half of the maximal effect.
